These results are taken from ChEMBL document CHEMBL4376901, “Azo-PROTAC: Novel Light-Controlled Small-Molecule Tool for Protein Knockdown” (J Med Chem, 2020).

pEC50, pIC50: −log10 of the molar value. Calls of active or inactive are those of the source. The calls are words filed in the database; no cut-off is given here.

The target of data set [1] is T1, Protein cereblon/Tyrosine-protein kinase ABL1 (Homo sapiens) (UniProt P00519+Q96SW2). Briefly: Protac activity at CRBN/ABL in human K562 cells assessed as reduction in ABL protein levels at 50 to 250 nM incubated for 24 hrs by Western blot analysis. It is filed as cell-based. The essentials:
(§1)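 K562 cells were exposed for 24 h to a concentration gradient of the trans or cis form. BCR-ABL and ABL protein levels were assessed by Western blot in a dose-effect design.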

The target in data set [2] is T2, Protein cereblon/Tyrosine-protein kinase ABL1/Breakpoint cluster region protein (Homo sapiens) (UniProt P00519+P11274+Q96SW2). Nature of the data set: Protac activity at CRBN/BCR-ABL in human K562 cells assessed as reduction in BCR-ABL protein levels at 50 to 250 nM incubated for 24 hrs by Western blot analysis. The format is cell-based. The essentials: as §1
T2 sequence (P00519 whole entry, looked up): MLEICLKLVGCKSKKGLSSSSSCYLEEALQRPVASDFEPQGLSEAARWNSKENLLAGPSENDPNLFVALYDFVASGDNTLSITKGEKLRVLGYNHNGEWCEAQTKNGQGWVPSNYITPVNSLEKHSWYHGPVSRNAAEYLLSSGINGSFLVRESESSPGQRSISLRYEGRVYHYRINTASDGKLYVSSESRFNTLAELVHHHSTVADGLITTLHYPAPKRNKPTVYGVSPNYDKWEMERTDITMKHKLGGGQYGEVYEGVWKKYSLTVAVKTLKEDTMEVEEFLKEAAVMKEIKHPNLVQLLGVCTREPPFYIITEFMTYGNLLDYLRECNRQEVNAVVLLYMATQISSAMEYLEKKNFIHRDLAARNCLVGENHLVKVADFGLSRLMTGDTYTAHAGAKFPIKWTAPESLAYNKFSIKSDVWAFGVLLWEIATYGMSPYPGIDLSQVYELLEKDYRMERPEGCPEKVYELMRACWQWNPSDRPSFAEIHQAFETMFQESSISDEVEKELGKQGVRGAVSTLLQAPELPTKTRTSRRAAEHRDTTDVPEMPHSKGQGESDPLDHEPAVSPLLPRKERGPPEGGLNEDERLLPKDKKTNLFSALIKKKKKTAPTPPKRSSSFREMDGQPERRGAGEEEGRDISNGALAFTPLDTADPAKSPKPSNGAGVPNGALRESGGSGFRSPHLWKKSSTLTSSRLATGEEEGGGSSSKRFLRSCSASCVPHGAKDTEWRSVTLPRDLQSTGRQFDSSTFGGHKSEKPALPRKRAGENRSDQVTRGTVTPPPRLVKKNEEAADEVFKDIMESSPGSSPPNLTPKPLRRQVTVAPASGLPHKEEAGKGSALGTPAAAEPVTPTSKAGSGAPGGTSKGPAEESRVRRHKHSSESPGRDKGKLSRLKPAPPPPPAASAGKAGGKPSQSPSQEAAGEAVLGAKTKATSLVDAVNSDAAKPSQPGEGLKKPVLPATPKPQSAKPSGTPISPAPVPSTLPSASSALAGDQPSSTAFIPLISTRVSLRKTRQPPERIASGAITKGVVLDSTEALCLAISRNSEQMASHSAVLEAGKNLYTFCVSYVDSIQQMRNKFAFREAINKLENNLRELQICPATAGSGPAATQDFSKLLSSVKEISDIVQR
T2 sequence (P11274 whole entry, looked up): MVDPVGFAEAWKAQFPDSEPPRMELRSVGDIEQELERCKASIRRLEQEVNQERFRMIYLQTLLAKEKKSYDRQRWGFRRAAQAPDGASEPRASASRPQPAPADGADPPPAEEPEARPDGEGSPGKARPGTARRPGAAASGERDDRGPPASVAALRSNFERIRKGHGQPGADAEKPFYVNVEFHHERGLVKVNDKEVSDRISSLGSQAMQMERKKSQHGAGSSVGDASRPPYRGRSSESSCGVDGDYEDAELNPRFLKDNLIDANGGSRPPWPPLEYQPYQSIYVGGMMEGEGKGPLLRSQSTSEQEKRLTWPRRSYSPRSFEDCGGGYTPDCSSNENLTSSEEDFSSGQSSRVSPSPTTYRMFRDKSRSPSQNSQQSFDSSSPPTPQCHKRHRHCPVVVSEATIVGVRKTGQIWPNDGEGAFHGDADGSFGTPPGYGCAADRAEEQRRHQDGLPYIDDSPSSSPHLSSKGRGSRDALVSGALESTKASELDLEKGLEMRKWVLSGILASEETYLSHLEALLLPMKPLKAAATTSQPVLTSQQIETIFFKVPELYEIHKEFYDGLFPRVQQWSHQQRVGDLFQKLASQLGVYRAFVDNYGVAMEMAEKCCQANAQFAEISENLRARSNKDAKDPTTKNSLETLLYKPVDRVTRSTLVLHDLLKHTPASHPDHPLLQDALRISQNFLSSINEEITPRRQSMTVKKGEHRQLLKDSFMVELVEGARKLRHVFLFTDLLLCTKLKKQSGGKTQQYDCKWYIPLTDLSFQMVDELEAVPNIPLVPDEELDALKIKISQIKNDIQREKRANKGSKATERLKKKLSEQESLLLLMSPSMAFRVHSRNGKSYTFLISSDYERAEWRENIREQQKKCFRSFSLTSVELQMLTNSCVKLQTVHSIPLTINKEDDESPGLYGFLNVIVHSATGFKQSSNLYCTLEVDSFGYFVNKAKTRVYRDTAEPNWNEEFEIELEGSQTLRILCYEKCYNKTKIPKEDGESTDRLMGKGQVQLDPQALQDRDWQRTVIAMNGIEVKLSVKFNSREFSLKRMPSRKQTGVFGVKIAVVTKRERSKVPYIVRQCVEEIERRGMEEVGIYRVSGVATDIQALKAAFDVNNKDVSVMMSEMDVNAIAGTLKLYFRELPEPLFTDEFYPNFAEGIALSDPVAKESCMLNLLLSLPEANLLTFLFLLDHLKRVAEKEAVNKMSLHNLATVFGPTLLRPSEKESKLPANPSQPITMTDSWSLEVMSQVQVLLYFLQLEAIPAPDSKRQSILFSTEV
T2 sequence (Q96SW2 whole entry, looked up): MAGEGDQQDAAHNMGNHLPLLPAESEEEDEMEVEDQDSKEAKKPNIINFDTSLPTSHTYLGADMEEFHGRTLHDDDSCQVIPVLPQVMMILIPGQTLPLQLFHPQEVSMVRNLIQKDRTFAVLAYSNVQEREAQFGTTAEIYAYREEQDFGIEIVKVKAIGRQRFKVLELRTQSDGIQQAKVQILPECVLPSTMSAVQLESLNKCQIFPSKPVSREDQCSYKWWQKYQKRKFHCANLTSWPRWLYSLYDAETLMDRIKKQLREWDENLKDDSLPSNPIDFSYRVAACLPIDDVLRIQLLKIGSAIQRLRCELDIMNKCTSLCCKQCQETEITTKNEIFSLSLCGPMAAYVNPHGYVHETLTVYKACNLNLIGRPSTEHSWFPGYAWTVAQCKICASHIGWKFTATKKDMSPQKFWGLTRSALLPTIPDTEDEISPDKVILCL
Data set [3] concerns the target T2, Protein cereblon/Tyrosine-protein kinase ABL1/Breakpoint cluster region protein (Homo sapiens). Briefly: Protac activity at CRBN/BCR-ABL in human K562 cells assessed as reduction in BCR-ABL protein levels incubated for 24 hrs followed by exposure to white light up to 24 hrs hrs by Western blot analysis. The format is cell-based. The essentials:
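Cells were preincubated with the cis form while shielded from light, then moved to fresh medium and exposed to visible light. BCR-ABL was followed over time by Western blot.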

Data set [4] has the same target. Nature of the data set: Protac activity at CRBN/BCR-ABL in human K562 cells assessed as reduction in BCR-ABL protein levels at 250 nM incubated for 4 hrs by Western blot analysis. It is filed as cell-based. Particulars: in the assay text read “10 hrs” for “4 hrs”. In outline: (§2)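 Time-course in K562 cells at a fixed 250 nM PROTAC, run separately with the trans and cis forms. Cells were harvested at several time points. BCR-ABL and ABL protein levels were read by Western blot.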

Data set [5] can be described thus: Drug metabolism assessed as photoisomerization to cis-isomer after exposure to UV-C light and measured up to 120 mins by UV-visible absorption spectra analysis.
Data set [6] deals with T2, Protein cereblon/Tyrosine-protein kinase ABL1/Breakpoint cluster region protein (Homo sapiens). Nature of the data set: Protac activity at CRBN/BCR-ABL in human K562 cells assessed as reduction in BCR-ABL protein levels incubated for 24 hrs by Western blot analysis.
Data set [7] shares this target. Briefly: Protac activity at CRBN/BCR-ABL in human K562 cells assessed as reduction in BCR-ABL protein levels incubated for 24 hrs followed by exposure to UV-C light every 4 hrs by Western blot analysis. The format is cell-based. The essentials:
(§3)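 K562 cells were treated with the trans form for 24 h, then moved to fresh medium and split into two groups. One group was exposed to UV-C light every 4 h and harvested. The control group was harvested without irradiation at 0, 4, 8, 12, 16 and 24 h. Proteins were read by Western blot.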

Data set [8] relates to K562. Briefly: Antiproliferative activity against human K562 cells assessed as inhibition of cell proliferation incubated for 48 hrs by CCK8 assay. The format is functional, cell-based. To be noted: K562, 48 h.
Data set [9] is described as follows: Half life for spontaneous thermal relaxation under dark condition at 25 degC. The format is physicochemical.
The target in data set [10] is T1, Protein cereblon/Tyrosine-protein kinase ABL1 (Homo sapiens). Nature of the data set: Protac activity at CRBN/ABL in human K562 cells assessed as reduction in ABL protein levels at 250 nM incubated for 32 hrs by Western blot analysis. The format is cell-based. On the set-up: scale not given: the % may be the effect or the level left. The essentials: as §2
The target is the same in data set [11]. Briefly: Protac activity at CRBN/ABL in human K562 cells assessed as reduction in ABL protein levels incubated for 24 hrs followed by exposure to white light up to 24 hrs by Western blot analysis. It is filed as cell-based.
The target of data set [12] is T2, Protein cereblon/Tyrosine-protein kinase ABL1/Breakpoint cluster region protein (Homo sapiens). Nature of the data set: Protac activity at CRBN/BCR-ABL in human K562 cells assessed as reduction in BCR-ABL protein levels at 100 nM incubated for 24 hrs by Western blot analysis.
The nature of data set [13]: Stability in presence of 20 mM of GSH reduced in DMSO/PBS buffer (1:1) solution incubated for 48 hrs. It is filed as physicochemical.
The target of data set [14] is T1, Protein cereblon/Tyrosine-protein kinase ABL1 (Homo sapiens). Briefly: Protac activity at CRBN/ABL in human K562 cells assessed as reduction in ABL protein levels pre-treated with lenalidomide followed by compound addition at 250 nM incubated for 24 hrs by Western blot analysis. The format is cell-based.
Data set [15] concerns the target T2, Protein cereblon/Tyrosine-protein kinase ABL1/Breakpoint cluster region protein (Homo sapiens). Nature of the data set: Protac activity at CRBN/BCR-ABL in human K562 cells assessed as reduction in BCR-ABL protein levels pre-treated with lenalidomide followed by compound addition at 250 nM incubated for 24 hrs by Western blot analysis. The format is cell-based.

Data set [16] shares this target. Nature of the data set: Protac activity at CRBN/BCR-ABL in human K562 cells assessed as reduction in BCR-ABL protein levels pre-treated with NEDD8-activating enzyme (NAE) inhibitor MLN4924 followed by compound addition at 250 nM incubated for 24 hrs by Western blot analysis. It is filed as cell-based.
The target is the same in data set [17]. Nature of the data set: Protac activity at CRBN/BCR-ABL in human K562 cells assessed as reduction in BCR-ABL protein levels at 250 nM incubated for 10 hrs by Western blot analysis. The format is cell-based. The essentials:
as §2

Data set [18] concerns K562. Nature of the data set: Effect on ABL gene expression in human K562 cells at 50 to 500 nM incubated for 36 hrs by RT-qPCR analysis. The format is ADME, cell-based. To be noted: k562, 36 h, 0.5 µM.
Data set [19] concerns the target T1, Protein cereblon/Tyrosine-protein kinase ABL1 (Homo sapiens). Briefly: Protac activity at CRBN/ABL in human K562 cells assessed as reduction in ABL protein levels at 100 nM incubated for 24 hrs by Western blot analysis.
Data set [20] shares this target. Nature of the data set: Protac activity at CRBN/ABL in human K562 cells assessed as reduction in ABL protein levels at 250 nM incubated for 10 hrs by Western blot analysis. The format is cell-based. The essentials: as §2
Another data set has as its system MCF7. Briefly: Cytotoxicity against human MCF7 cells assessed as inhibition of cell viability incubated for 48 hrs by Cell-titer-Glo luminescent cell viability assay. The format is functional, cell-based.
In the next data set the test system is A549. Briefly: Cytotoxicity against human A549 cells assessed as inhibition of cell viability incubated for 48 hrs by Cell-titer-Glo luminescent cell viability assay. The format is functional, cell-based.
Data set [21] is described as follows: Drug metabolism assessed as photoisomerization to cis-isomer after exposure to UV-C light and measured after 1 hr by UV-visible absorption spectra analysis.
In data set [22] the target is T1, Protein cereblon/Tyrosine-protein kinase ABL1 (Homo sapiens). Briefly: Protac activity at CRBN/ABL in human K562 cells assessed as reduction in ABL protein levels at 250 nM incubated for 4 hrs by Western blot analysis. It is filed as cell-based. In outline: as §2
The target is the same in data set [23]. Nature of the data set: Protac activity at CRBN/ABL in human K562 cells assessed as reduction in ABL protein levels pre-treated with ABL inhibitor dasatinib followed by compound addition at 250 nM incubated for 24 hrs by Western blot analysis. The format is cell-based.
For data set [24] the target is unchanged. Briefly: Protac activity at CRBN/ABL in human K562 cells assessed as reduction in ABL protein levels incubated for 24 hrs followed by exposure to UV-C light every 4 hrs by Western blot analysis. The format is cell-based. The essentials: as §3
Data set [25] can be described thus: Drug metabolism assessed as photoisomerization to cis-isomer after exposure to white light light up to 240 mins by UV-visible absorption spectra analysis.
The target of data set [26] is T2, Protein cereblon/Tyrosine-protein kinase ABL1/Breakpoint cluster region protein (Homo sapiens). Briefly: Protac activity at CRBN/BCR-ABL in human K562 cells assessed as reduction in BCR-ABL protein levels at 250 nM incubated for 32 hrs by Western blot analysis. On the set-up: scale not given: the % may be the effect or the level left. It is filed as cell-based. The essentials: as §2

For data set [27], the system named is K562. Briefly: Cytotoxicity against human K562 cells assessed as inhibition of cell viability incubated for 48 hrs by Cell-titer-Glo luminescent cell viability assay. The format is functional, cell-based. Particulars: K562, 48 h.
For data set [28], the target named is T1, Protein cereblon/Tyrosine-protein kinase ABL1 (Homo sapiens). Briefly: Protac activity at CRBN/ABL in human K562 cells assessed as reduction in ABL protein levels incubated for 24 hrs by Western blot analysis.
Data set [29] concerns the target T2, Protein cereblon/Tyrosine-protein kinase ABL1/Breakpoint cluster region protein (Homo sapiens). Briefly: Protac activity at CRBN/BCR-ABL in human K562 cells assessed as reduction in BCR-ABL protein levels pre-treated with ABL inhibitor dasatinib followed by compound addition at 250 nM incubated for 24 hrs by Western blot analysis. The format is cell-based.
Data set [30] deals with T1, Protein cereblon/Tyrosine-protein kinase ABL1 (Homo sapiens). Briefly: Protac activity at CRBN/ABL in human K562 cells assessed as reduction in ABL protein levels pre-treated with NEDD8-activating enzyme (NAE) inhibitor MLN4924 followed by compound addition at 250 nM incubated for 24 hrs by Western blot analysis. It is filed as cell-based.
The subject of another data set is HCT-116. Nature of the data set: Cytotoxicity against human HCT116 cells assessed as inhibition of cell viability incubated for 48 hrs by Cell-titer-Glo luminescent cell viability assay. The format is functional, cell-based.
Data set [31] concerns the target T2, Protein cereblon/Tyrosine-protein kinase ABL1/Breakpoint cluster region protein (Homo sapiens). Briefly: Protac activity at CRBN/BCR-ABL in human K562 cells assessed as reduction in BCR-ABL protein levels at 500 nM incubated for 24 hrs by Western blot analysis.
The target of data set [32] is T1, Protein cereblon/Tyrosine-protein kinase ABL1 (Homo sapiens). Nature of the data set: Protac activity at CRBN/ABL in human K562 cells assessed as reduction in ABL protein levels at 500 nM incubated for 24 hrs by Western blot analysis.

T1 sequence (P00519 whole entry, looked up): as the sequence (P00519 whole entry, looked up) above
T1 sequence (Q96SW2 whole entry, looked up): as the sequence (Q96SW2 whole entry, looked up) above

In the case of `Cc1nc(Nc2ncc(C(=O)Nc3c(C)cccc3Cl)s2)cc(N2CCN(CCCCOc3ccc(/N=N/c4ccc(C(=O)Nc5cccc6c5CN(C5CCC(=O)N(C)C5=O)C6=O)cc4)cc3)CC2)n1` (single isomer, unassigned; (-)), the result in data set [1] and in data set [2] was inactive.

Take `Cc1nc(Nc2ncc(C(=O)Nc3c(C)cccc3Cl)s2)cc(N2CCN(CCCCOc3ccc(/N=N/c4ccc(C(=O)Nc5cccc6c5CN(C5CCC(=O)NC5=O)C6=O)cc4)cc3)CC2)n1` (stereo unspecified): the outcome in data set [3], in data set [4], in data set [11], in data set [12], in data set [17] and in data set [19] was Active. The result in [20] and in data set [22] was Active. Also, the Drug metabolism entry in data set [5], in data set [21] and in [25] was “Metabolite detected” throughout. The Activity result in [6] was “Dose-dependent effect”; in data set [10] it was > 90%; with K562 [18], “Non-Toxic”; in data set [26], > 90%; in data set [28], “Dose-dependent effect”. Moreover, the result (in [7]; in [14]; in data set [15]; in data set [16]; in the data set on MCF7; with A549) was inactive. In addition, the result (in [23]; in data set [24]; in [29]; in data set [30]; with HCT-116) was inactive. Further, in the data set with K562 [8], the pIC50 was 7.17. The t1/2 in data set [9] was found to be 10.3 h. The Stability entry in data set [13] was “Stable”. The pEC50 in the data set with K562 [27] is 7.55.

Consider `Cc1nc(Nc2ncc(C(=O)Nc3c(C)cccc3Cl)s2)cc(N2CCN(CCCCOc3ccc(/N=N\c4ccc(C(=O)Nc5cccc6c5CN(C5CCC(=O)NC5=O)C6=O)cc4)cc3)CC2)n1` (stereo unspecified), for which the Activity result in data set [3] (TDE = time-dependent effect) and in data set [11] (TDE = time-dependent effect) was “Tde” in each case. The outcome in data set [10], in data set [26], in data set [31] and in [32] was inactive.

On to `Cc1nc(Nc2ncc(C(=O)Nc3c(C)cccc3Cl)s2)cc(N2CCN(CCOc3ccc(/N=N/c4ccc(C(=O)Nc5cccc6c5CN(C5CCC(=O)NC5=O)C6=O)cc4)cc3)CC2)n1` (stereo unspecified), for which the result in data set [12] and in [19] was Active.
